Screens (PubChem BioAssay)
HKDC1 act: HKDC1 (human) hexokinase activation; actives 0.056% (n = 340,000); Q2TB90; activity change, negative = activation, % at 20 µM; AID 493187; recombinant HKDC1, G6PDH/diaphorase resazurin fluorescence; active compounds read low;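 active = activation of 40% or more at 20 µM, a change of -40% or lower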
Target sequence (Q2TB90 whole entry, looked up): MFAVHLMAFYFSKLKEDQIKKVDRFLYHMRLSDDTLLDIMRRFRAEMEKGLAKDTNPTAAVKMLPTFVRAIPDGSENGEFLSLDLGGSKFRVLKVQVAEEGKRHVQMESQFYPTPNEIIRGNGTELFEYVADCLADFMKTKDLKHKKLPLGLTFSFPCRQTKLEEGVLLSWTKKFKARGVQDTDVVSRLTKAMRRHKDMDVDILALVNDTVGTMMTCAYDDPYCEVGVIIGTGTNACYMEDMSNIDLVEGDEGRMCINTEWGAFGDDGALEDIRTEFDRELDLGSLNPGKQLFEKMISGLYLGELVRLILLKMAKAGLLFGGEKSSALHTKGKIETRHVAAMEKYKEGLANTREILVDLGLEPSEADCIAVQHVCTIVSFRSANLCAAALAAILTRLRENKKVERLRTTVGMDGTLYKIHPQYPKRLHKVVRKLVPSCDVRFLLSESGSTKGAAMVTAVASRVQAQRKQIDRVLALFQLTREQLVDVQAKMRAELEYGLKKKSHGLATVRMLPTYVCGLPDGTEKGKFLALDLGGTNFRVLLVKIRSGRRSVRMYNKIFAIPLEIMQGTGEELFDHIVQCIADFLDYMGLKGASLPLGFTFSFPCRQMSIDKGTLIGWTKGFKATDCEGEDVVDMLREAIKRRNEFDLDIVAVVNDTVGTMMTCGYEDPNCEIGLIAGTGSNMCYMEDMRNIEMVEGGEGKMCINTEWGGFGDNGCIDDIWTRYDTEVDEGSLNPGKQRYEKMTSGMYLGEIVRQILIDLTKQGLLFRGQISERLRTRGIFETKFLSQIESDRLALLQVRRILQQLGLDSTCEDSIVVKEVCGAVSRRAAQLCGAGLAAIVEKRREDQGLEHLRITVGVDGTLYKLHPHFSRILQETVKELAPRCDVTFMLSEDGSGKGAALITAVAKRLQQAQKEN
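Dosing: single compound dose of 20 µM, 1% DMSO final / Test system: in-house human HKDC1 enzyme, G6PDH and diaphorase coupling enzymes / Quantity: 5 µg/mL HKDC1 final / Incubation: enzyme reaction 90 min, room temperature, in dark / Buffer or medium: pH 8.0 Tris with MgCl2 / Detection: coupled resazurin-to-resorufin fluorescence, Ex 525/Em 613 nm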
Of the large screens only hits and unclear results are named; the others gave an inactive call. These entries were drawn from the full list.

CCOC(=O)c1cc(-c2ccc(/C=C3/C(=O)N(c4ccc(C(=O)O)cc4)N=C3C)o2)ccc1Cl	none
CCC1C/C(=C\c2cccnc2)C(=O)/C(=C/c2cccnc2)C1 (configuration not stated)	none
O=S(=O)(c1cccc(COc2ccc(Cl)cc2Cl)c1)N1CCOCC1	none
COc1ccc(/C=C/C(=O)NC(=S)NNC(=O)c2cnccn2)cc1	HKDC1 act -40.3
COC(=O)c1ccccc1NC1=C/C(=N\S(=O)(=O)c2cccs2)c2ccccc2C1=O	none
CCCN(CCC)C(=O)c1cc([N+](=O)[O-])cc2c1-c1ccc([N+](=O)[O-])cc1C2=C(C#N)C#N	none
CCN=C1NN=C(c2ccc(C)cc2)CS1	HKDC1 act -64
CCCC(NC(=O)Cc1c(C)c2cc3c(C)c(C)oc3c(C)c2oc1=O)C(=O)N[C@@H](Cc1ccccc1)C(=O)O (some centres not stated)	none
Cc1c(N=C2C=CC(=O)c3ccccc32)c(=O)n(-c2ccccc2)n1C	none
O=C1C=C(N2CCOCC2)c2ccccc2C1=O	none
Cc1nc2c(c(=O)c3ccccc3n2C)c(=O)n1-c1ccccc1	none
Fc1ccc(N=C2NN=C(c3cc(F)ccc3F)CS2)cc1	HKDC1 act -218.3
COc1cccc(OC)c1-c1nn2c(-c3cc(-c4ccccc4)n[nH]3)nnc2s1	none
Cc1ccc2c(c1C)NC(C(=O)O)C1CC=CC21 (configuration not stated)	none
O=C(O)CSc1cc(NS(=O)(=O)c2cccc([N+](=O)[O-])c2)c2ccccc2c1O	none
Cc1c(Cc2ccccc2)sc(NC(=O)Cc2ccccc2)c1C(N)=O	HKDC1 act -52
CCN(CC)S(=O)(=O)c1cccc(C(=O)N/N=C(\C)c2ccc(O)cc2O)c1	HKDC1 act -43
CC(=O)N1c2ccc(Cl)cc2C2C=CCC2C1c1cccc2ccccc12 (configuration not stated)	none
COC1(NS(=O)(=O)c2ccc(Br)cc2)C(C)=CC(=O)C=C1C	none
O=C(O)c1cc(O)c2c(c1)C(=O)c1cccc(O)c1C2=O	none
O=C(CSc1n[nH]c(=O)[nH]c1=O)Nc1ccc2c(c1)C(=O)c1ccccc1C2=O	none
CC(C(=O)O)N1C(=O)/C(=C/C=C/c2ccco2)SC1=S (configuration not stated)	none
CCc1ccc(S(=O)(=O)/N=C2\C=C(Nc3ccc(C(=O)O)cc3)C(=O)c3ccccc32)cc1	none
O=c1c2ccccc2nc(/C=C/c2cccnc2)n1Cc1ccccc1	none
Cc1n[nH]c(=O)c2c(NC(=O)CSc3nnc(C4CC4)n3C)oc(C)c12	none
CC(C)(C)N=C1NN=C(c2ccc(S(=O)(=O)N3CCCCC3)cc2)CS1	HKDC1 act -66.8
N#CC(C#N)=Cc1cc2ccccc2nc1N1CCCCC1	none
Cc1ccc(S(=O)(=O)/N=C2/C=C(Sc3ncn[nH]3)C(=O)c3ccccc32)cc1	none
O=C(O)c1ccccc1-c1ccc(/C=c2\sc3nc4cc(Br)cnc4n3c2=O)o1	none
COc1cc(C2c3c([nH]c(=O)[nH]c3=O)Nc3ccc4ccccc4c32)cc(OC)c1OC (configuration not stated)	none
CCOC(=O)C1CCN(C(=O)Nc2ccc3nc(-c4ccco4)c(-c4ccco4)nc3c2)CC1	none
CC1=C(SCc2ccccc2)C(=O)c2ccccc2C1=O	none
O=C1c2ccc3c4c(ccc(c24)C(=O)N1c1ccc(O)cc1)C(=O)N(c1ccc(O)cc1)C3=O	none
CC(=O)Nc1ccc(C2=NNC(=Nc3ccc(S(=O)(=O)N4CCOCC4)cc3)SC2)cc1	HKDC1 act -338.8
Cn1c(-c2ccccc2)c(C(=O)CC#N)c2ccccc21	HKDC1 act -45
CC(NNC(=S)N1CCN(c2ccccn2)CC1)c1nccc2ccccc12 (configuration not stated)	HKDC1 act -42
CC1(OC(=O)CCc2ccccc2)C(=O)C=C2C=C(c3ccc(C#N)cc3)N(Cc3ccccc3)C=C2C1=O (configuration not stated)	none
O=C1C=C(Nc2ccccc2C(=O)O)c2ccccc2C1=O	none
Cc1ccc(-c2nc(NC(=O)CSc3cc(C)c4ccccc4n3)ns2)cc1	none
Cc1ccc(NC(=O)CN2C(=O)S/C(=C/c3ccc(-c4cc(C(=O)O)ccc4C)o3)C2=O)cc1C	none
CC(=O)NC1C(=O)N(CCN2CCOCC2)c2ccc(Br)cc21 (configuration not stated)	none
O=c1c2c3nc4ccccc4nc3n(-c3ccc4c(c3)OCCO4)c2ncn1C1CCCC1	none
CCOC(=O)C1=C(O)c2ccccc2C(=O)/C1=C\c1ccc(C)cc1	none
Cc1ccc(S(=O)(=O)N2CCN(C(=O)CN3C(=O)NC4(CCCCC4)C3=O)CC2)c(C)c1	none
O=S(=O)(c1ccc(N=C2NN=C(c3cc(F)ccc3F)CS2)cc1)N1CCOCC1	HKDC1 act -307.6
CC1COCC(C)N1C1=C(Cl)C(=O)c2ccccc2C1=O (configuration not stated)	none
CCOC(=O)C(C(=O)OCC)c1cc(Br)c2noc3c2c1C(=O)c1ccccc1-3	none
Cc1cc(C(=O)COC(=O)c2cc(O)c3ccccc3c2O)c(C)n1CC1CCCO1 (configuration not stated)	none
O=C(N/N=C/c1ccc(O)cc1O)/C(=C/c1ccccc1)CCO	HKDC1 act -40.1
COC(=O)c1ccccc1NC1=C/C(=N\S(=O)(=O)c2ccc(C(=O)O)cc2)c2ccccc2C1=O	none
CC(=O)N(C1=C(Cl)C(=O)c2ccccc2C1=O)C1CCCCC1	none
